In ChEMBL document CHEMBL1158564, “Synthesis and biological evaluation of 1,4-diazepane derivatives as T-type calcium channel blockers” (Bioorg Med Chem Lett, 2010):

Molecular target: T1, Voltage-dependent T-type calcium channel subunit alpha-1G (Homo sapiens, UniProt O43497)
Test: Inhibition of T-type calcium channel alpha1G expressed in human HEK293 cells assessed as inhibition of KCl-induced increase in calcium level at 10 uM after 60 mins by FDSS6000 assay
Conditions: not given

T1 sequence (O43497 whole entry): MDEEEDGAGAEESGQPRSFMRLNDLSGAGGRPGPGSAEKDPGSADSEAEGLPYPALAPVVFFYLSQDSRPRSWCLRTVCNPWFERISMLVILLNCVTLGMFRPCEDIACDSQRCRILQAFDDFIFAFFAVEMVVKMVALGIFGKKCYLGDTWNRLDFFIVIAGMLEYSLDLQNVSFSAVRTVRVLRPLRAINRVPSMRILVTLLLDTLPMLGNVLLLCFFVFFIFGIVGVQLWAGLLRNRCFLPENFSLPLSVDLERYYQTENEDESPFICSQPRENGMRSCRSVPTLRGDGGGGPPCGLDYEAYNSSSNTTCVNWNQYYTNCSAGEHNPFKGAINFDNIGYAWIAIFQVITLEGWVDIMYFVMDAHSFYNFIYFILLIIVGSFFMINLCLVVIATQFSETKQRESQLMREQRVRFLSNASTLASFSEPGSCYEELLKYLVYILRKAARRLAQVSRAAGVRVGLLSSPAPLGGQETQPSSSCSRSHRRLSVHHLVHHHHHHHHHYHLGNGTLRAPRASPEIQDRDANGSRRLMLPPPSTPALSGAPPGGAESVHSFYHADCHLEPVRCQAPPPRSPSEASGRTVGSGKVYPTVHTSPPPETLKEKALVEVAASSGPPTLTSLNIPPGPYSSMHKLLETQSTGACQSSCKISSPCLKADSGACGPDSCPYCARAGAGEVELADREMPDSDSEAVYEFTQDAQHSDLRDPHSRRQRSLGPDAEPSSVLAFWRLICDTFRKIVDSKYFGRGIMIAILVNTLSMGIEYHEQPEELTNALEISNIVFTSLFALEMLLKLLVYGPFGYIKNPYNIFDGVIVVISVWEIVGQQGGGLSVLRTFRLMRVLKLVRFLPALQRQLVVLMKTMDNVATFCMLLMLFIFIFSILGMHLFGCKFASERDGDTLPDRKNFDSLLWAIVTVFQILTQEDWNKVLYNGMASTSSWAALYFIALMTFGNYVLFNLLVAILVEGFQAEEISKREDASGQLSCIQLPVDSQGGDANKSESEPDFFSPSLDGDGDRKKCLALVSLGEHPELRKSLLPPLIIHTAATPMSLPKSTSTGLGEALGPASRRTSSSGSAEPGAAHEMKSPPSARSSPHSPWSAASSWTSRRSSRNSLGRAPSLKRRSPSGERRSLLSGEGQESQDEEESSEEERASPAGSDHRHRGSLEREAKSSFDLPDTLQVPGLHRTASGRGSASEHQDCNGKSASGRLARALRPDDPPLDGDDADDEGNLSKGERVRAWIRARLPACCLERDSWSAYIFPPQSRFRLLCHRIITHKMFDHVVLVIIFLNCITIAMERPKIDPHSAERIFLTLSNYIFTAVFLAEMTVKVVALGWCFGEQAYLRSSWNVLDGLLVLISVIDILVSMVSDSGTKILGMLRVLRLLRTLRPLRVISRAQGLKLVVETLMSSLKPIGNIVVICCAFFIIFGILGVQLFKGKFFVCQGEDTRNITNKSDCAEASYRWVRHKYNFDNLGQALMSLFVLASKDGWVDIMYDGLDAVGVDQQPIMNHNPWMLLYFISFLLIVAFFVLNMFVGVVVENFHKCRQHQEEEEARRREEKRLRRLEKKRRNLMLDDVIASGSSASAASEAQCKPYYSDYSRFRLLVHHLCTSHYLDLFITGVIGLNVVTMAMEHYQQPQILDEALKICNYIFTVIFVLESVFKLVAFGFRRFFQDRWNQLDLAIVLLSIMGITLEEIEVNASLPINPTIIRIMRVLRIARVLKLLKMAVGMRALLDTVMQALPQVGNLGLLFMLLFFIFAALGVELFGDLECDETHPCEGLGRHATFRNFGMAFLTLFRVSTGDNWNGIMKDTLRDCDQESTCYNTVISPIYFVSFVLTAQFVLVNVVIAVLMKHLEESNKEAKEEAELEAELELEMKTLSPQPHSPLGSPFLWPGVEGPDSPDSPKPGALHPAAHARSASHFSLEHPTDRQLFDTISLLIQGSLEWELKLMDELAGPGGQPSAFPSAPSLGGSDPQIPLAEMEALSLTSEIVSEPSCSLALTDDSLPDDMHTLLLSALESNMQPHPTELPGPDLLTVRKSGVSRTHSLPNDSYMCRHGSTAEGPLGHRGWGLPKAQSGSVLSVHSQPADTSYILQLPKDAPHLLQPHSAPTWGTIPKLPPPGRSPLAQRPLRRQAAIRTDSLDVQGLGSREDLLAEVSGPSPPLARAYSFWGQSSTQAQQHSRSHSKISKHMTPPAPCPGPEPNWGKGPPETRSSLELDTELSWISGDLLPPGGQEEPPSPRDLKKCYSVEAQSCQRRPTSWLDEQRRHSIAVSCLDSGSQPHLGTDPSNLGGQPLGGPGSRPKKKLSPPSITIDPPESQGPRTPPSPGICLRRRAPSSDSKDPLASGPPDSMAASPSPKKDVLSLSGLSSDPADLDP

Row | SMILES | inhibition
1 | Cc1ccc(NCC(=O)N2CCCN(Cc3nc4ccccc4[nH]3)CC2)cc1 | 16.4%
2 | O=C(CN1CCCN(Cc2nc3ccccc3[nH]2)CC1)Nc1ccccc1F | 32.4%
3 | Cc1ccc(NC(=O)CN2CCCN(Cc3nc4ccccc4[nH]3)CC2)cc1 | 44.8%
4 | O=C(CN1CCCN(Cc2nc3ccccc3[nH]2)CC1)Nc1ccccc1Cl | 56.8%
5 | COc1ccccc1NC(=O)CN1CCCN(Cc2nc3ccccc3[nH]2)CC1 | 59.1%
6 | O=C(CNc1ccccc1Cl)N1CCCN(Cc2nc3ccccc3[nH]2)CC1 | 32.2%
7 | Cc1ccc(NC(=O)CN2CCCN(Cc3nc4ccccc4[nH]3)CC2)c(C)c1 | 47.6%
8 | O=C(CNc1cccc(C(F)(F)F)c1)N1CCCN(Cc2nc3ccccc3[nH]2)CC1 | 27.3%
9 | CCc1cccc(CC)c1NC(=O)CN1CCCN(Cc2nc3ccccc3[nH]2)CC1 | 57.4%
10 | CCc1cccc(CC)c1NCC(=O)N1CCCN(Cc2nc3ccccc3[nH]2)CC1 | 62.4%
11 | COc1cccc(NCC(=O)N2CCCN(Cc3nc4ccccc4[nH]3)CC2)c1 | 1.54%
12 | COc1ccc(NC(=O)CN2CCCN(Cc3nc4ccccc4[nH]3)CC2)cc1 | 32.4%
13 | Cc1cccc(NCC(=O)N2CCCN(Cc3nc4ccccc4[nH]3)CC2)c1 | 8.48%
14 | Cc1ccc(NC(=O)CN2CCCN(Cc3nc4ccccc4[nH]3)CC2)cc1C | 56.2%
15 | O=C(CNc1ccc(C(F)(F)F)cc1)N1CCCN(Cc2nc3ccccc3[nH]2)CC1 | 28.2%
16 | Cc1ccccc1NCC(=O)N1CCCN(Cc2nc3ccccc3[nH]2)CC1 | 7.04%
17 | Cc1cccc(NC(=O)CN2CCCN(Cc3nc4ccccc4[nH]3)CC2)c1 | 54.8%
18 | Cc1cccc(C)c1NC(=O)CN1CCCN(Cc2nc3ccccc3[nH]2)CC1 | 39.8%
19 | O=C(CN1CCCN(Cc2nc3ccccc3[nH]2)CC1)Nc1ccc(Cl)cc1 | 51.3%

Row | SMILES | inhibition
20 | Cc1ccccc1NC(=O)CN1CCCN(Cc2nc3ccccc3[nH]2)CC1 | 51.8%
21 | O=C(CN1CCCN(Cc2nc3ccccc3[nH]2)CC1)Nc1cccc(C(F)(F)F)c1 | 60.1%
22 | O=C(CNc1cccc(Cl)c1)N1CCCN(Cc2nc3ccccc3[nH]2)CC1 | 40.9%
23 | Cc1ccc(NCC(=O)N2CCCN(Cc3nc4ccccc4[nH]3)CC2)cc1C | 16.5%
24 | O=C(CNc1cccc(F)c1)N1CCCN(Cc2nc3ccccc3[nH]2)CC1 | 7.52%
25 | O=C(CN1CCCN(Cc2nc3ccccc3[nH]2)CC1)Nc1ccc(F)cc1 | 46.6%
26 | O=C(CNc1ccccc1F)N1CCCN(Cc2nc3ccccc3[nH]2)CC1 | 22.3%
27 | O=C(CN1CCCN(Cc2nc3ccccc3[nH]2)CC1)Nc1ccc(C(F)(F)F)cc1 | 60.7%
28 | O=C(CN1CCCN(Cc2nc3ccccc3[nH]2)CC1)Nc1ccccc1C(F)(F)F | 41.7%
29 | O=C(CNc1ccc(F)cc1)N1CCCN(Cc2nc3ccccc3[nH]2)CC1 | 12.8%
30 | COc1ccc(NCC(=O)N2CCCN(Cc3nc4ccccc4[nH]3)CC2)cc1 | 0.92%
31 | COc1ccccc1NCC(=O)N1CCCN(Cc2nc3ccccc3[nH]2)CC1 | 8.29%
32 | O=C(CNc1ccccc1C(F)(F)F)N1CCCN(Cc2nc3ccccc3[nH]2)CC1 | 66%
33 | COc1cccc(NC(=O)CN2CCCN(Cc3nc4ccccc4[nH]3)CC2)c1 | 46.1%
34 | O=C(CNc1ccc(Cl)cc1)N1CCCN(Cc2nc3ccccc3[nH]2)CC1 | 36.9%
35 | Cc1ccc(NCC(=O)N2CCCN(Cc3nc4ccccc4[nH]3)CC2)c(C)c1 | 21.1%
36 | O=C(CN1CCCN(Cc2nc3ccccc3[nH]2)CC1)Nc1cccc(Cl)c1 | 41.7%
37 | O=C(CN1CCCN(Cc2nc3ccccc3[nH]2)CC1)Nc1cccc(F)c1 | 46.4%
38 | Cc1cccc(C)c1NCC(=O)N1CCCN(Cc2nc3ccccc3[nH]2)CC1 | 29.5%

Tested on: not listed separately
Test: Ratio of drug level in brain to plasma in po dosed rat
Format: ADME, organism-based
Conditions: read-out: BPR
How it was run: (§1)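 Rat plasma pharmacokinetics after intravenous (n = 4) or oral (n = 3) dosing. Brain-to-plasma ratio, Cmax, Tmax, half-life, Vdss and oral bioavailability were derived per route. Values are given as mean with standard deviation.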

Row | SMILES | Kp
39 | O=C(CN1CCCN(Cc2nc3ccccc3[nH]2)CC1)Nc1ccc(C(F)(F)F)cc1 | 0.105

Tested on: not listed separately
Test: Volume of distribution at steady state in iv dosed rat
Format: ADME, organism-based
Conditions: in vivo, read-out: Vdss
How it was run: as §1

Row | SMILES | Vd
40 | O=C(CN1CCCN(Cc2nc3ccccc3[nH]2)CC1)Nc1ccc(C(F)(F)F)cc1 | 2.33 L/kg

Molecular target: Voltage-dependent N-type calcium channel subunit alpha-1B (Homo sapiens, UniProt Q00975)
Sequence (Q00975 whole entry): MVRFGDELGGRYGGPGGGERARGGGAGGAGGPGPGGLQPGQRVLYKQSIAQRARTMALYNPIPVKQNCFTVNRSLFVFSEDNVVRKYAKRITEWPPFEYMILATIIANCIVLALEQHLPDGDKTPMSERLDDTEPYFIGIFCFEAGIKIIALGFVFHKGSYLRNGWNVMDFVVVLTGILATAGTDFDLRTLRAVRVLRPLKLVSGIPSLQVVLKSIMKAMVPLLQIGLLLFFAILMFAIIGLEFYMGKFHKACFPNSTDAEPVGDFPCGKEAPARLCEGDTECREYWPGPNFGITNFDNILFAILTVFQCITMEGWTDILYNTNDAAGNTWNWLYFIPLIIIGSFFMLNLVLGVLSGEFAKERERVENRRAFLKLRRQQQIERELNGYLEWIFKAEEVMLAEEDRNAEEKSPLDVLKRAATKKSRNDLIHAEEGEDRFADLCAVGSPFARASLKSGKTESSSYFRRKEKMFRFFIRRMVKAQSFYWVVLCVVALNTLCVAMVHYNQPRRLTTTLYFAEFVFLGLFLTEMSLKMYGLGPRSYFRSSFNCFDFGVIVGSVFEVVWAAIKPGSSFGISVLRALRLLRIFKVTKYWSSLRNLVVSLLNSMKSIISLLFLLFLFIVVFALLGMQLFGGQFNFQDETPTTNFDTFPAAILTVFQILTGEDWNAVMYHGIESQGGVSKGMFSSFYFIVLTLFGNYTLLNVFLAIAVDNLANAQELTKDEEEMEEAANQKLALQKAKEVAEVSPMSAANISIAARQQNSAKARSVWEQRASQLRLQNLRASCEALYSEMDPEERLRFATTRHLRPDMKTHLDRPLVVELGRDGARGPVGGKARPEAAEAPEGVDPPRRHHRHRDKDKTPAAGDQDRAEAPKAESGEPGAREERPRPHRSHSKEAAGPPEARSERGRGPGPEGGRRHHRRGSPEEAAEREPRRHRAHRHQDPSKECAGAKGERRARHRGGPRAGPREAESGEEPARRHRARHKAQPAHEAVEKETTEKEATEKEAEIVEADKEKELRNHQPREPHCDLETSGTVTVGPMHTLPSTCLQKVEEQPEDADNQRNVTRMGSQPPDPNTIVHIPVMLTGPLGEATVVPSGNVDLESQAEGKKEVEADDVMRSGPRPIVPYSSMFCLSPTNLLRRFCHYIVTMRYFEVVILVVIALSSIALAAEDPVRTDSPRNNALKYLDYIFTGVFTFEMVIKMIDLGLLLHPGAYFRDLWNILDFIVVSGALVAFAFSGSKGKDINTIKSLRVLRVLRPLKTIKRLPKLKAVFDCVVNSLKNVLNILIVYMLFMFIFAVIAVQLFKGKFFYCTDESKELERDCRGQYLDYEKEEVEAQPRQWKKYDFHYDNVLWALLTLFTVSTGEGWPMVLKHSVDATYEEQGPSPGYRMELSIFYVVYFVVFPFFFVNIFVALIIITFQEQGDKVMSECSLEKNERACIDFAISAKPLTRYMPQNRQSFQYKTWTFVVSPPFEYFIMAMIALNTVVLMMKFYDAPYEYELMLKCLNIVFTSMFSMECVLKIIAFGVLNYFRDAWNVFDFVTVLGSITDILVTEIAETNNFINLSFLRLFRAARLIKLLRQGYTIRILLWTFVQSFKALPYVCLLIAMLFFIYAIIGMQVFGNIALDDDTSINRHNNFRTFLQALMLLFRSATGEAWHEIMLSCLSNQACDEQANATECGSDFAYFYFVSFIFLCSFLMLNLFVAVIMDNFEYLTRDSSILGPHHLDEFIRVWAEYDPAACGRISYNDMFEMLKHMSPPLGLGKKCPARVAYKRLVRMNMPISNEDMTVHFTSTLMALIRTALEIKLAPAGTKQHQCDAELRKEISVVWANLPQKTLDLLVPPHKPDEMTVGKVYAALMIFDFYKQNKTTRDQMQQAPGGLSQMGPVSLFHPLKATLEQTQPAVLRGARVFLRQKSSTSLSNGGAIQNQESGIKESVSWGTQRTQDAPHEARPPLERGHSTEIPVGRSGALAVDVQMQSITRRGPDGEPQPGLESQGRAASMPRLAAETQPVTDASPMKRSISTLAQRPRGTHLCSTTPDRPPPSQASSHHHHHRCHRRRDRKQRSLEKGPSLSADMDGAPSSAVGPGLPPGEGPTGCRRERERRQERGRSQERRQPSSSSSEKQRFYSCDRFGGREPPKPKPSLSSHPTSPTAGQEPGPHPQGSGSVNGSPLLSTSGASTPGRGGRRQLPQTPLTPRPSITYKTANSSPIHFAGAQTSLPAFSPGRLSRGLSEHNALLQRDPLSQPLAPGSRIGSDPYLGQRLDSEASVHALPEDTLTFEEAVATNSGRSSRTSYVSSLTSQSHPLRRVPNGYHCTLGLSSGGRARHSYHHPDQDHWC
Test: Inhibition of N-type calcium channel Alpha-1B
Conditions: not given

Row | SMILES | IC50
41 | COCC(=O)O[C@]1(CCN(C)CCCc2nc3ccccc3[nH]2)CCc2cc(F)ccc2[C@@H]1C(C)C [MIBEFRADIL] | 1340 nM
42 | O=C(CN1CCCN(Cc2nc3ccccc3[nH]2)CC1)Nc1ccc(C(F)(F)F)cc1 | 28700 nM

Tested on: not listed separately
Test: Half life in iv dosed rat
Format: ADME, organism-based
Conditions: in vivo
How it was run: as §1

Row | SMILES | half-life
43 | O=C(CN1CCCN(Cc2nc3ccccc3[nH]2)CC1)Nc1ccc(C(F)(F)F)cc1 | 5.67 h

Tested on: not listed separately
Test: Half life in po dosed rat
Format: ADME, organism-based
Conditions: in vivo
How it was run: as §1

Row | SMILES | half-life
44 | O=C(CN1CCCN(Cc2nc3ccccc3[nH]2)CC1)Nc1ccc(C(F)(F)F)cc1 | 4.34 h

Tested on: not listed separately
Test: Cmax in po dosed rat
Format: ADME, organism-based
Parameters: route oral
Conditions: in vivo
How it was run: as §1

Row | SMILES | Cmax
45 | O=C(CN1CCCN(Cc2nc3ccccc3[nH]2)CC1)Nc1ccc(C(F)(F)F)cc1 | 2280 ng/mL

Tested on: not listed separately
Test: Tmax in po dosed rat
Format: ADME, organism-based
Conditions: in vivo
How it was run: as §1

Row | SMILES | Tmax
46 | O=C(CN1CCCN(Cc2nc3ccccc3[nH]2)CC1)Nc1ccc(C(F)(F)F)cc1 | 2 h

Tested on: not listed separately
Test: Oral bioavailability in rat
Format: ADME, organism-based
Conditions: in vivo
How it was run: as §1

Row | SMILES | bioavailability
47 | O=C(CN1CCCN(Cc2nc3ccccc3[nH]2)CC1)Nc1ccc(C(F)(F)F)cc1 | 43.4%

Molecular target: Voltage-gated inwardly rectifying potassium channel KCNH2 (Homo sapiens, UniProt Q12809)
Test: Inhibition of human ERG
Conditions: not given

Row | SMILES | IC50
48 | O=C(CN1CCCN(Cc2nc3ccccc3[nH]2)CC1)Nc1ccc(C(F)(F)F)cc1 | 4970 nM
49 | O=C(CNc1ccccc1C(F)(F)F)N1CCCN(Cc2nc3ccccc3[nH]2)CC1 | 1320 nM

Molecular target: T1, Voltage-dependent T-type calcium channel subunit alpha-1G
Test: Inhibition of T-type calcium channel alpha1G expressed in human HEK293 cells assessed as inhibition of peak currents by whole-cell patch-clamp method
Format: cell-based
Conditions: not given
How it was run: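 Whole-cell recording of α1G T-type Ca²⁺ currents, evoked every 15 s by a 50 ms depolarizing step from −100 mV to −30 mV. Peak-current inhibition was measured across compound concentrations. IC50 was obtained by fitting raw data to dose–response curves.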

Row | SMILES | IC50
50 | O=C(CN1CCCN(Cc2nc3ccccc3[nH]2)CC1)Nc1ccccc1Cl | 1470 nM
51 | COc1ccccc1NC(=O)CN1CCCN(Cc2nc3ccccc3[nH]2)CC1 | 12600 nM
52 | CCc1cccc(CC)c1NC(=O)CN1CCCN(Cc2nc3ccccc3[nH]2)CC1 | 2080 nM
53 | CCc1cccc(CC)c1NCC(=O)N1CCCN(Cc2nc3ccccc3[nH]2)CC1 | 4000 nM
54 | Cc1ccc(NC(=O)CN2CCCN(Cc3nc4ccccc4[nH]3)CC2)cc1C | 2390 nM
55 | O=C(CN1CCCN(Cc2nc3ccccc3[nH]2)CC1)Nc1ccc(C(F)(F)F)cc1 | 1230 nM
56 | O=C(CNc1ccccc1C(F)(F)F)N1CCCN(Cc2nc3ccccc3[nH]2)CC1 | 3170 nM

Tested on: not listed separately
Test: Ratio of drug level in brain to plasma in iv dosed rat
Format: ADME, organism-based
Conditions: read-out: BPR
How it was run: as §1

Row | SMILES | Kp
57 | O=C(CN1CCCN(Cc2nc3ccccc3[nH]2)CC1)Nc1ccc(C(F)(F)F)cc1 | 0.438
